ChEMBL document CHEMBL2434891, “Design, synthesis, and in vitro cancer cell growth inhibition evaluation and antimalarial testing of trioxanes installed in cyclic 2-enoate substructures” (Eur J Med Chem, 2013)
≈ marks a conversion by molar mass, not a printed value. Calls of active or inactive are those of the source. The rule behind the calls is not given here.

Legend:
MV4-11 = assay: Antiproliferative activity against human MV4-11 cells after 72 hrs by MTT assay; type: functional, cell-based; settings: MV4-11, 72 h
Plasmodium falciparum = assay: Antimalarial activity against erythrocytic stage of Plasmodium falciparum NF54 infected in RBC after 48 hrs by [3H]-hypoxanthine incorporation assay; type: functional, organism-based
L6 = assay: Cytotoxicity against rat L6 cells after 70 hrs by alamar blue assay; settings: L6, 70 h
BALB/3T3 = assay: Cytotoxicity against mouse BALB/3T3 cells after 72 hrs by SRB assay; type: cell-based; settings: BALB/3T3, 72 h
Procedure, shortened: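 Adherent cells grown at 37 °C and 5% CO2. A549 and HCT116 were in RPMI 1640/OptiMEM (50:50) with 5% FBS; BALB/3T3 in Dulbecco medium with 10% FBS and pyruvate. Seeded at 1×10^4/well 24 h before dosing, then 72 h at 10–0.01 µg/mL final. Fixed with cold 50% TCA, stained with 0.4% SRB, dye extracted in 10 mM Tris, read at 540 nm.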

A549 = assay: Cytotoxicity against human A549 cells after 72 hrs by SRB assay; type: functional, cell-based; settings: A549, 72 h
Procedure, shortened: (§1)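 Adherent cells grown at 37 °C and 5% CO2. Seeded at 1×10^4/well 24 h before dosing, then 72 h at 10–0.01 µg/mL final. Fixed with cold 50% TCA, stained with 0.4% SRB, dye extracted in 10 mM Tris, read at 540 nm.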

HCT-116 = assay: Cytotoxicity against human HCT116 cells after 72 hrs by SRB assay; type: functional, cell-based; settings: HCT-116, 72 h; procedure, shortened: as §1
[1] = Binding affinity to hemin assessed as complexation of hemin-endoperoxides in 0.1 M tris buffer at pH 9 at 25 to 500 uM after 24 hrs by UV-vis absorption spectroscopy
Procedure, shortened: (§2)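 Hemin held at 6 µM with compound at 0–500 µM in 60% 0.1 M Tris buffer (pH 9.0) and 40% DMSO. Mixtures incubated 12 h or 24 h.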

[2] = Binding affinity to hemin assessed as hemin-induced oxidative damage in 0.1 M tris buffer at pH 9 at 25 to 500 uM after 2 hrs by UV-vis absorption spectroscopy in presence of methylene blue
Procedure, shortened: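 Methylene blue (10 µM) used as substrate for heme-catalysed oxidation. Compound incubated 2 h at 37 °C with hemin (6 µM) and methylene blue in 60% 0.1 M Tris buffer (pH 9.0) and 40% DMSO. Mixture absorbance then read by UV–vis spectrophotometry.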

[3] = Binding affinity to hemin assessed as complexation of hemin-endoperoxides in 0.1 M tris buffer at pH 9 at 25 to 500 uM after 12 hrs by UV-vis absorption spectroscopy; procedure, shortened: as §2

Work on `COc1cccc(C2C[C@]34OO[C@](C)(C=C3C(=O)O2)C(C)O4)c1` (stereo partly drawn) yielded an IC50 (MV4-11) of 7.76 µM.

Work on `COc1ccc(C2O[C@]34CC(c5ccccc5)(c5ccccc5)OC(=O)C3=C[C@@]2(C)OO4)cc1` (stereo partly drawn) yielded an IC50 (Plasmodium falciparum) of 4.2 µg/mL (≈ 9.2 µM), an IC50 (L6) of 1.9 µg/mL (≈ 4.16 µM) and an IC50 (MV4-11) of 3.78 µM.

With `C[C@]12C=C3C(=O)OC(c4ccc(C(F)(F)F)cc4)C[C@@]3(OO1)OC2c1ccccc1` (stereo partly drawn) the IC50 (BALB/3T3) was 9.01 µM, the IC50 (A549) was 10.9 µM and the IC50 (HCT-116) was 7.43 µM. The IC50 (MV4-11) was 0.779 µM.

`C[C@]12C=C3C(=O)OC(c4ccccc4Br)C[C@@]3(OO1)OC2c1ccc([N+](=O)[O-])cc1` (stereo partly drawn) gave an IC50 (BALB/3T3) of 7.53 µM, an IC50 (A549) of 11.6 µM and an IC50 (HCT-116) of 7.08 µM. For the same compound, the IC50 (MV4-11) was 0.837 µM.

In the case of `COC(=O)C1=C[C@]23CCCC[C@@H]2O[C@@]1(C)OO3`, the IC50 (MV4-11) is reported as 8.08 µM.

Compound `C[C@]12C=C3C(=O)OC(c4ccc(C(F)(F)F)cc4)C[C@@]3(OO1)OC2c1ccc(Br)cc1` (stereo partly drawn) has an IC50 (MV4-11) of 5.51 µM.

`C[C@]12C=C3C(=O)OC(c4ccccc4)(c4ccccc4)C[C@@]3(OO1)OC2c1ccc([N+](=O)[O-])cc1` (stereo partly drawn) showed an IC50 (Plasmodium falciparum) of 5.25 µg/mL (≈ 11.1 µM), an IC50 (L6) of 3.49 µg/mL (≈ 7.4 µM) and an IC50 (MV4-11) of 3.79 µM.

Work on `COC(=O)c1ccc(C2O[C@]34CC(c5ccccc5)(c5ccccc5)OC(=O)C3=C[C@@]2(C)OO4)cc1` (stereo partly drawn) yielded an IC50 (Plasmodium falciparum) of 5.62 µg/mL (≈ 11.6 µM), an IC50 (L6) of 1.67 µg/mL (≈ 3.45 µM) and an IC50 (MV4-11) of 2.99 µM.

For `CC1O[C@]23CC(c4ccc(F)cc4)OC(=O)C2=C[C@@]1(C)OO3` (stereo partly drawn), the IC50 (MV4-11) was 6.89 µM.

In the case of `C[C@]12C=C3C(=O)OC(c4cccc(Cl)c4)C[C@@]3(OO1)OC2c1ccc([N+](=O)[O-])cc1` (stereo partly drawn), the Activity [1] is reported as “Active”, the Activity [2] is reported as “Active” and the Activity [3] is reported as “Active”. For the same compound, the IC50 (MV4-11) was 3.91 µM.

For `C[C@]12C=C3C(=O)OC(c4ccccc4)(c4ccccc4)C[C@@]3(OO1)OC2c1ccc(Cl)cc1` (stereo partly drawn), the IC50 (Plasmodium falciparum) was 9.88 µg/mL (≈ 21.4 µM), the IC50 (L6) was 2.03 µg/mL (≈ 4.4 µM) and the IC50 (MV4-11) was 3.6 µM.

For `C[C@]12C=C3C(=O)OC(c4ccc(Cl)cc4)C[C@@]3(OO1)OC2c1ccc([N+](=O)[O-])cc1` (stereo partly drawn), the IC50 (BALB/3T3) was 8.21 µM, the IC50 (A549) was 8.28 µM and the Activity [1] was “Active”. The Activity [2] was “Active”, the IC50 (HCT-116) was 7.37 µM and the Activity [3] was “Active”. It also gave an IC50 (MV4-11) of 0.593 µM.

Work on `COc1ccc(C2C[C@]34OO[C@](C)(C=C3C(=O)O2)C(c2ccccc2)O4)cc1OC` (stereo partly drawn) yielded an IC50 (BALB/3T3) of 10.1 µM, an IC50 (A549) greater than 24 µM and an IC50 (HCT-116) of 11.7 µM. The IC50 (Plasmodium falciparum) was 3.28 µg/mL (≈ 7.99 µM), the IC50 (L6) was 0.52 µg/mL (≈ 1.27 µM) and the IC50 (MV4-11) was 0.901 µM.

Compound `COc1ccc(C2O[C@]34CC(c5ccc(Cl)cc5)N(C(=O)OC(C)(C)C)C(=O)C3=C[C@@]2(C)OO4)cc1` (stereo partly drawn) has an IC50 (BALB/3T3) of 6.87 µM, an IC50 (A549) of 6.32 µM and an IC50 (HCT-116) of 5.56 µM. For the same compound, the IC50 (MV4-11) was 0.661 µM.

In the case of `C[C@]12C=C3C(=O)CC(c4ccccc4)C[C@@]3(OO1)OC2c1ccc([N+](=O)[O-])cc1` (stereo partly drawn), the IC50 (Plasmodium falciparum) is reported as 3.1 µg/mL (≈ 7.88 µM), the IC50 (L6) is reported as 5.6 µg/mL (≈ 14.2 µM) and the IC50 (MV4-11) is reported as 6.53 µM.

Compound `CC1O[C@]23CC(c4cccc(Cl)c4)OC(=O)C2=C[C@@]1(C)OO3` (stereo partly drawn) has an IC50 (MV4-11) of 7.31 µM.

With `CC(C)(C)OC(=O)N1C(=O)C2=C[C@@]3(C)OO[C@]2(CC1c1ccc(Cl)cc1)OC3c1ccccc1` (stereo partly drawn) the IC50 (BALB/3T3) was 5.46 µM, the IC50 (A549) was 6.66 µM and the IC50 (HCT-116) was 6.02 µM. For the same compound, the IC50 (MV4-11) was 0.517 µM.

In the case of `COc1ccc(C2C[C@]34OO[C@](C)(C=C3C(=O)O2)C(c2ccc([N+](=O)[O-])cc2)O4)cc1OC` (stereo partly drawn), the IC50 (BALB/3T3) is reported as 7.2 µM, the IC50 (A549) is reported as 7.73 µM and the Activity [1] is reported as “Active”. The Activity [2] was “Active”, the IC50 (HCT-116) was 6.79 µM and the Activity [3] was “Active”. It also gave an IC50 (MV4-11) of 0.911 µM.

`COc1ccc(C2O[C@]34CC(c5ccc(Cl)cc5)OC(=O)C3=C[C@@]2(C)OO4)cc1` (stereo partly drawn) showed an IC50 (MV4-11) of 4.31 µM.

`COc1ccc(C2O[C@]34CCCC(=O)C3=C[C@@]2(C)OO4)cc1` (stereo partly drawn) gave an IC50 (Plasmodium falciparum) of 3.41 µg/mL (≈ 11.3 µM), an IC50 (L6) of 4.5 µg/mL (≈ 14.9 µM) and an IC50 (MV4-11) greater than 33 µM.

For `COc1ccc(C2O[C@]34CC(c5ccccc5)CC(=O)C3=C[C@@]2(C)OO4)cc1` (stereo partly drawn), the IC50 (MV4-11) was 6.5 µM.

Work on `CC1O[C@]23CC(c4ccc(Cl)cc4)N(C(=O)OC(C)(C)C)C(=O)C2=C[C@@]1(C)OO3` (stereo partly drawn) yielded an IC50 (BALB/3T3) of 6.21 µM, an IC50 (A549) of 7.2 µM and an IC50 (HCT-116) of 7.3 µM. For the same compound, the IC50 (MV4-11) was 1.04 µM.

For `C[C@]12C=C3C(=O)CCC[C@@]3(OO1)OC2c1ccc([N+](=O)[O-])cc1` (stereo partly drawn), the IC50 (MV4-11) was greater than 31 µM.

Work on `CC(C)(C)OC(=O)N1C(=O)C2=C[C@@]3(C)OO[C@]2(CC1c1ccc(Cl)cc1)OC3c1ccc([N+](=O)[O-])cc1` (stereo partly drawn) yielded an IC50 (BALB/3T3) of 6.67 µM, an IC50 (A549) of 6.22 µM and an IC50 (HCT-116) of 5.54 µM. It also gave an IC50 (Plasmodium falciparum) of 1.97 µg/mL (≈ 3.72 µM), an IC50 (L6) of 1.16 µg/mL (≈ 2.19 µM) and an IC50 (MV4-11) of 0.501 µM.

In the case of `COc1ccc(C2C[C@]34OO[C@](C)(C=C3C(=O)O2)C(c2ccc([N+](=O)[O-])cc2)O4)cc1` (stereo partly drawn), the IC50 (BALB/3T3) is reported as 7.36 µM, the IC50 (A549) is reported as 8.44 µM and the IC50 (HCT-116) is reported as 7.5 µM. It also gave an IC50 (MV4-11) of 0.735 µM.

With `CC1O[C@]23CC(c4ccc(C(F)(F)F)cc4)OC(=O)C2=C[C@@]1(C)OO3` (stereo partly drawn) the IC50 (BALB/3T3) was 12.5 µM, the IC50 (A549) was 13.9 µM and the IC50 (HCT-116) was 9.49 µM. It also gave an IC50 (MV4-11) of 0.895 µM.

Compound `CC1O[C@]23CC(c4ccc(Br)cc4)OC(=O)C2=C[C@@]1(C)OO3` (stereo partly drawn) has an IC50 (BALB/3T3) of 12 µM, an IC50 (A549) of 13 µM and an IC50 (HCT-116) of 9.2 µM. For the same compound, the IC50 (MV4-11) was 0.98 µM.

For `COc1ccc(C2C[C@]34OO[C@](C)(C=C3C(=O)O2)C(C)O4)cc1OC` (stereo partly drawn), the IC50 (MV4-11) was 11.1 µM.

In the case of `COc1ccc(C2O[C@]34CC(c5ccc(OC)c(OC)c5)OC(=O)C3=C[C@@]2(C)OO4)cc1` (stereo partly drawn), the IC50 (MV4-11) is reported as 4.38 µM.

Compound `C[C@]12C=C3C(=O)OC(c4ccc(Cl)cc4)C[C@@]3(OO1)OC2c1ccc(Br)cc1` (stereo partly drawn) has an IC50 (MV4-11) of 4.21 µM.

In the case of `COc1ccc(C2O[C@]34CC(c5ccc(C(F)(F)F)cc5)OC(=O)C3=C[C@@]2(C)OO4)cc1` (stereo partly drawn), the IC50 (MV4-11) is reported as 4.84 µM.

For `COc1ccc(C2O[C@]34CC(c5ccc(F)cc5)OC(=O)C3=C[C@@]2(C)OO4)cc1` (stereo partly drawn), the IC50 (BALB/3T3) was 9.06 µM, the IC50 (A549) was 11.8 µM and the IC50 (HCT-116) was 8.08 µM. It also gave an IC50 (Plasmodium falciparum) of 1.68 µg/mL (≈ 4.22 µM), an IC50 (L6) of 0.5 µg/mL (≈ 1.26 µM) and an IC50 (MV4-11) of 0.582 µM.
